Reference: PubChem BioAssay AID624380 (The Scripps Research Institute Molecular Screening Center, 2012)
Hit rate of the full screen: of about 2,300 compounds, about 120 (5.2%) were called active.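 How the source made its calls: active means mean activation above the mean of DMSO-only wells plus 3 SD (cut at about 0.5% in these data); inactive means the rest.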 Only a sample is shown.

What follows are compounds tested against Mu-type opioid receptor (Homo sapiens) (UniProt P35372) (assay: mu opioid receptor activation, arrestin complementation – cell-based, luminescence, single concentration, counter-screen for mouse HTR2A agonist project, confirmation (AID 624380)). Settings: U2OS OPRM1 beta-arrestin PathHunter, at 9.3 µM, active compounds read high, DMSO 0%, DAMGO 9.3 µM 100%.
Mu-type opioid receptor (Homo sapiens), sequence (P35372 whole entry, looked up, the tested form may be a part): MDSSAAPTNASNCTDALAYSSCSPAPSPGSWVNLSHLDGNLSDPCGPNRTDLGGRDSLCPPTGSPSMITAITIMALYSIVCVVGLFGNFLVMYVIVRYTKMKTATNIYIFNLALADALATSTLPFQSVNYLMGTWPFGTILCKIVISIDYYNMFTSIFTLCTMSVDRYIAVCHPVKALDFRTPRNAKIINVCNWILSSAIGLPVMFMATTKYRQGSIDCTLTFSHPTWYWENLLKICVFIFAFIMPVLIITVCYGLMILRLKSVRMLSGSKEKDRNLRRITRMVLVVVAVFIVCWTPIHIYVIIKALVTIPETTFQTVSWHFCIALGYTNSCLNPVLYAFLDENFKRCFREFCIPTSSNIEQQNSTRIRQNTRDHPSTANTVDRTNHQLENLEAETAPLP
Method in brief: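 Test system: U2OS cells, OPRM1–beta-arrestin fragment complementation / Quantity: 1000 cells per well seeded a day ahead / Timing: 3 h compound treatment, 37 °C, 1 h room-temperature reagent step / Measured by: chemiluminescence from reconstituted beta-galactosidase after detection reagent addition / Control set: DAMGO high control, DMSO low control / Repeats: three replicate wells per compound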
For `CC1(Cc2cccc(C#N)c2)C(=O)Nc2ccc(-c3cccc(C(F)(F)F)c3)cc21` (stereo not given), the activation was -0.07% (inactive). `Cc1cccc(CN2CCN(C3CN(Cc4cn(Cc5cc(C)cc(C)c5)nn4)S(=O)(=O)C3)CC2)c1` (stereo not given) was tested, and the activation was -0.64% (inactive). In the case of `FC(F)(F)COc1nc(N2CCCCC2)nc(N2CCNCC2)n1`, the activation is reported as -0.49% (inactive). With `O=C(c1ccco1)N1CCN(CCOc2ccccc2)CC1` the activation was -0.48% (inactive). With `COc1ccc(/C=N/Nc2ccccc2C(=O)O)cc1` the activation was 0.45% (inactive). `CCCCC(CC)CNC(=O)CCCCn1c(=O)[nH]c2ccsc2c1=O` (stereo not given) was tested, and the activation was -0.47% (inactive). With `N/C(=N\S(=O)(=O)c1cc(C(F)(F)F)cc(C(F)(F)F)c1)c1cccs1` the activation was 0.39% (inactive). With `COCCN(Cc1cc2cc3c(cc2nc1Cl)OCO3)C(=O)c1cccc(C)c1` the activation was -0.33% (inactive). With `Cc1oc2cc(Br)c(O)c(Br)c2c1C(=O)c1ccccc1` the activation was -0.51% (inactive). For `COc1ccc2[nH]cc(CCN3C(=O)c4ccc(C(=O)O)cc4C3=O)c2c1`, the activation was -0.57% (inactive). `CCCN(CCc1ccccc1)C1CCc2c(O)cccc2C1` (stereo not given) was tested, and the activation was 0.3% (inactive). In the case of `Cc1cccc(CN2CCN(C3CN(Cc4ccccc4)S(=O)(=O)C3)CC2)c1` (stereo not given), the activation is reported as -0.55% (inactive). `CC(C)Oc1ccccc1C(=O)NC(CO)C(=O)O` (stereo not given) was tested, and the activation was -0.52% (inactive). `Cc1cccnc1C(NC(=O)C1CCN(Cc2ccc(Cl)c(Cl)c2)CC1)c1ccc(Cl)cc1` (stereo not given) was tested, and the activation was -0.69% (inactive). For `O=C(Nc1ccc2c(c1)[C@@H]1C[C@@H](CC(=O)N3CCCCC3)O[C@@H](CO)[C@@H]1O2)NC1CCCCC1`, the activation was -0.54% (inactive). In the case of `O=S(=O)(c1ccc(OCC(O)CN2CCN(c3ccccc3Cl)CC2)cc1)N1CCOCC1` (stereo not given), the activation is reported as -0.67% (inactive). `CCOCCCNC(=O)Cc1cc(=O)[nH]c(=O)[nH]1` was tested, and the activation was -0.49% (inactive). `COC(=O)c1cc(N2CCNCC2)nc2ccccc12` was tested, and the activation was -0.87% (inactive). For `O=C(NCCCN1CCN(c2ccccc2F)CC1)C1CCC(=O)N1C1CCCCC1` (stereo not given), the activation was -0.51% (inactive). For `CSc1ncnc2c1ncn2CCCNCc1cccs1`, the activation was -0.51% (inactive). For `COc1ccc(N2CC(C(=O)NCCN3C(=O)S/C(=C\c4cccnc4)C3=O)CC2=O)c(OC)c1` (stereo not given), the activation was -0.55% (inactive). For `CCOC(=O)c1cc(-c2ccccc2C)n(Cc2cc(C)no2)n1`, the activation was -0.46% (inactive). In the case of `CCCC(=O)N=c1sc2cccc(F)c2n1C`, the activation is reported as -0.39% (inactive). `O=C(O)C1C2C=CC(O2)C1C(=O)NCCc1cccc(Cl)c1` (stereo not given) was tested, and the activation was -0.74% (inactive). In the case of `COC(=O)[C@]12CCCCC=C1N(CCC1=CCCCC1)C(=O)[C@H](CC(=O)NCC1CCCCC1)C2`, the activation is reported as -0.46% (inactive). `CCOC(=O)[C@]12CCCC=C1N(Cc1ccc3c(c1)OCO3)C(=O)[C@H](CC(=O)NCc1cccs1)C2` was tested, and the activation was -0.19% (inactive). With `COC(=O)c1ccc(CSc2nnc(NC(C)C)s2)cc1` the activation was -0.75% (inactive). With `O=C(O)c1ccc(S(=O)(=O)N2CCC(Cc3ccccc3)CC2)cc1` the activation was -0.67% (inactive). In the case of `O=C(COC(=O)c1cc(S(=O)(=O)N2CCOCC2)ccc1F)NC1CC1`, the activation is reported as -0.39% (inactive). `CCOc1ccc(/C(O)=C2\C(=O)C(=O)N(c3ccc(OC)cc3)C2c2ccccc2[N+](=O)[O-])cc1` (stereo not given) was tested, and the activation was -0.58% (inactive). In the case of `C/C(=N\NC(=O)COc1c(C)cccc1C)c1cccs1`, the activation is reported as -0.05% (inactive). `CC(=O)c1ccc(OCC(=O)N(C)C2CCS(=O)(=O)C2)cc1` (stereo not given) was tested, and the activation was -0.71% (inactive). In the case of `Cc1ccc2c(c1)NCC(C(=O)NC1CCC(C)CC1)O2` (stereo not given), the activation is reported as -0.52% (inactive). With `O=C(Cc1ccccc1)n1nc(-c2ccccc2)nc1NCc1ccco1` the activation was 0.54% (active). With `O=C(Cc1ccsc1)N1CCN(S(=O)(=O)c2cc(C(F)(F)F)cc(C(F)(F)F)c2)CC1` the activation was -0.45% (inactive). For `COc1ccc(NS(=O)(=O)c2cc(C(=O)Nc3ccccc3C(=O)O)ccc2C)cc1`, the activation was -0.47% (inactive). `COC(=O)Cn1nc(-c2ccccc2)c2cc(Cl)ccc21` was tested, and the activation was -0.43% (inactive). `CC(C)c1cc(C(=O)O)on1` was tested, and the activation was -0.13% (inactive). For `Cc1[nH]c2ccccc2c1CCN(Cc1cccs1)C(=S)NC(C)(C)C`, the activation was -0.25% (inactive). With `CC(=O)N1c2ccc(S(=O)(=O)N3CCC(C(=O)NC4CCCCC4C)CC3)cc2CC1C` (stereo not given) the activation was -0.74% (inactive). In the case of `CCn1cc(C(=O)OCC(=O)Nc2cccc(C)c2)c(=O)c2ccc(C)nc21`, the activation is reported as -0.4% (inactive). For `CCn1c(SCC(=O)N2CCCC2=O)nc2ccccc21`, the activation was -0.43% (inactive). For `COC(=O)CC(=O)N1CCN(c2ccc(Cl)c(Cl)c2)CC1`, the activation was -0.63% (inactive). For `COc1cccc(NC(=O)CSc2nnc(-c3cccnc3)o2)c1`, the activation was -0.3% (inactive). With `Cc1cc(C(=O)OCC(=O)N2c3ccccc3NC(=O)C2(C)C)c(C)n1-c1ccccc1` the activation was -0.15% (inactive). `O=C(CNCc1cccs1)Nc1cc(S(=O)(=O)N2CCCC2)ccc1Cl` was tested, and the activation was -0.34% (inactive). In the case of `C[C@@H]1ON(C)[C@H]2C[C@H]3c4cc(N5CCN(C)CC5)ccc4CCN3C(=O)[C@@H]12`, the activation is reported as -0.06% (inactive). With `CCCCn1c(N)c(N(CC(C)C)C(=O)CSc2ccc([N+](=O)[O-])cc2)c(=O)[nH]c1=O` the activation was -0.28% (inactive). In the case of `Cc1ccc(S(=O)(=O)N2CCN(c3ncnc4ccccc34)CC2)cc1`, the activation is reported as 0.43% (inactive). With `CCOC(=O)/C=c1\s/c(=C\c2ccccc2OC)c(=O)n1CC(=O)N1CCOCC1` the activation was -0.62% (inactive). With `COc1ccc(C(C)=O)cc1COC(=O)Cn1cnc2ccccc2c1=O` the activation was 0.31% (inactive). With `COc1ccc2c(Cl)c(-c3nnco3)sc2c1` the activation was -0.41% (inactive). With `O=C1CC(c2cccc(Cl)c2)CC(O)=C1C=Nc1ccccc1` (stereo not given) the activation was -0.61% (inactive). For `COc1cccc(OC)c1OCCN1CCN(C(=O)c2ccco2)CC1`, the activation was -0.41% (inactive). With `O=C(Nc1cc(=O)[nH]c2ncnn12)c1ccccc1Cl` the activation was -0.64% (inactive). With `Nc1c(N(Cc2ccco2)C(=O)c2cccc(F)c2)c(=O)[nH]c(=O)n1Cc1ccccc1` the activation was -0.45% (inactive). `Cc1c(C(=O)NCC2CC2)sc(=O)n1Cc1cccc(F)c1` was tested, and the activation was -0.53% (inactive). For `CSc1nsc(SCC(=O)Nc2cc(C(=O)O)ccc2C)n1`, the activation was -0.51% (inactive). `Cn1c2c(c(=O)n(C)c1=O)C(c1ccc(O)cc1)Nc1ccccc1O2` (stereo not given) was tested, and the activation was -0.51% (inactive). With `O=C1CCc2cc(S(=O)(=O)N3CCC(C(=O)NCc4ccccc4Cl)CC3)ccc2N1` the activation was -0.62% (inactive). In the case of `O=C(NCc1ccco1)c1cccn2c(=O)c3c4c(sc3nc12)CCCC4`, the activation is reported as -0.39% (inactive). For `Fc1ccc2[nH]c3c(N4CCSCC4)ncnc3c2c1`, the activation was 1.59% (active). In the case of `Cc1ccc(C(=O)N/C(=C/c2cccs2)C(=O)N2CCCCC2)cc1`, the activation is reported as -0.51% (inactive). In the case of `CN(C)[C@@H]1C(=O)C(C(N)=O)=C(O)[C@@]2(O)C(=O)C3=C(O)c4c(O)ccc(Cl)c4[C@@H](O)[C@H]3C[C@@H]12`, the activation is reported as -0.63% (inactive). In the case of `COc1ccccc1Nc1nnc(SC(C)C(=O)NC2CC2)s1` (stereo not given), the activation is reported as -0.47% (inactive). In the case of `Cc1cc([N+](=O)[O-])ccc1NC1CCCC1`, the activation is reported as 0.02% (inactive). For `Nc1cc(C(=O)N2CCN(c3ccccc3Cl)CC2)ccc1N1CC2CC(C1)c1cccc(=O)n1C2` (stereo not given), the activation was -0.61% (inactive). In the case of `N#Cc1c(NC(=O)CCCl)sc2c1CCCCC2`, the activation is reported as -0.23% (inactive). In the case of `Cc1ccc(NC(=O)CSc2nnc(COc3ccccc3C)o2)cc1`, the activation is reported as -0.2% (inactive). In the case of `CNCC(O)c1ccc(O)c(O)c1` (stereo not given), the activation is reported as -0.22% (inactive). For `CC(Nc1ccccc1)c1cccnc1` (stereo not given), the activation was -0.58% (inactive). For `Cc1cc(C)n(S(=O)(=O)c2cccc([N+](=O)[O-])c2)n1`, the activation was -0.31% (inactive). For `O=C(c1ccncc1)N1CCN(c2ccc3ccccc3n2)CC1`, the activation was 0.53% (active). With `O=C(OCC(=O)N1CCOCC1)c1ccc2ccccc2c1` the activation was -0.5% (inactive). For `Cc1ccc(CN2CCN(c3ncccn3)CC2)c(C)c1`, the activation was -0.26% (inactive). In the case of `COc1ccc(CNC(=O)c2ccc(NS(=O)(=O)c3ccc4[nH]c(=O)[nH]c4c3)cc2)cc1OC`, the activation is reported as -0.74% (inactive). With `COc1ccc(-c2nc3cc([N+](=O)[O-])ccc3o2)cc1OC` the activation was 0.11% (inactive). In the case of `CO/N=C/CC(=O)c1ccc(OC)cc1`, the activation is reported as -0.34% (inactive). With `OCC1(Cc2ccccc2)CCN(Cc2cc3ccccc3o2)CC1` the activation was 0.94% (active). `CS(=O)(=O)c1ccc2nc(NC(=O)C3CCCCC3)sc2c1` was tested, and the activation was -0.72% (inactive). With `NNc1cccc(C=Cc2ccccc2)cc1=O` the activation was 0.48% (inactive). For `Cc1ccc(NC(=O)CCOc2ccccc2)cc1S(=O)(=O)Nc1ccccc1Cl`, the activation was -0.34% (inactive). `N#CCSc1nn(-c2ccc(F)cc2)c(=S)s1` was tested, and the activation was -0.5% (inactive). `Oc1ccc(CN2CCN(c3ncccn3)CC2)cc1` was tested, and the activation was -0.36% (inactive). With `Cc1ccccc1CSCC(=O)NC(=O)NC(C)(C)C` the activation was -0.45% (inactive). `COC(=O)[C@@]1(Cc2ccc(F)cc2)[C@H]2c3cc(C(=O)N(C)C)n(CCc4c[nH]c5ccc(OC)cc45)c3C[C@H]2CN1C(=O)c1ccccc1` was tested, and the activation was -0.5% (inactive). For `CCCCNc1c(-c2cccc(Sc3ccc(OC)cc3)c2)nc2ccccn12`, the activation was -0.06% (inactive). With `COc1ccc(C2c3[nH]c4ccccc4c3C[C@H]3C(=O)N(CC(C)C)CC(=O)N23)c(OC)c1` (stereo not given in full) the activation was -0.31% (inactive). For `O=C(Nc1cccc2cccnc12)c1ccc2sc([C@H]3C[C@H](O)[C@@H](CO)O3)nc2c1`, the activation was 0.15% (inactive). With `COc1ccccc1CN1CCN(Cc2cc(OC)c(OC)cc2OC)CC1` the activation was -0.5% (inactive). `Cc1ccc2nc(-c3ccncc3)cc(C(=O)Nc3ccncc3)c2c1` was tested, and the activation was 3.9% (active). In the case of `C=C1C(=O)OC2C1CCC(C)=CCCC1(C)OC21` (stereo not given), the activation is reported as -0.63% (inactive). For `COc1ccc(/C(=N\O)c2nccc3cc(OC)c(OC)cc23)cc1OC`, the activation was -0.42% (inactive). With `C=CCn1c(=NC(=O)c2cccs2)sc2cc(NC(C)=O)ccc21` the activation was 0.46% (inactive). `C/C(=N\NC(=S)NC1CCCCC1)c1ccc(C)o1` was tested, and the activation was -0.73% (inactive).
